Values after ≈ are worked out from the molar mass of the structure shown. Active and inactive are the calls of the source. The calls are words filed in the database; no cut-off is given here.
What was measured:
[1] = tested on: Mycobacterium tuberculosis; experiment: Antitubecular activity against Mycobacterium tuberculosis […] assessed as growth inhibition by low oxygen recovery assay; type: functional
How it was run: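 Non-replicating M. tuberculosis […] under low-oxygen conditions, with growth assessed on recovery (LORA). Endpoint was MIC, in μg/mL with μM in parentheses. Rifampin and isonicotinylhydrazine were the positive controls.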

NCI-H460 = experiment: Cytotoxicity against human NCI-H460 cells at 5 uM after 72 hrs by Alamar blue assay; type: functional, cell-based
How it was run: (§1)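 The human cancer cell panel was assayed by resazurin (alamarBlue) read-out, with 5.0 μM as the highest concentration tested and doxorubicin as the positive control. The procedure follows an earlier report.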

Vero = experiment: Cytotoxicity against African green monkey Vero cells after 72 hrs by MTS-PMS assay; type: cell-based; conditions: Chlorocebus sabaeus
How it was run: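 Vero cells were assayed by MTS-PMS colorimetric read-out, with rifampin as the positive control. The procedure follows an earlier report. Values are given as IC50.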

MDA-MB-231 = experiment: Cytotoxicity against human MDA-MB-231 cells at 5 uM after 72 hrs by Alamar blue assay; type: functional, cell-based; how it was run: as §1
PC-3M = experiment: Cytotoxicity against human PC3M cells at 5 uM after 72 hrs by Alamar blue assay; type: functional, cell-based; how it was run: as §1
[2] = tested on: Mycobacterium tuberculosis; experiment: Antitubecular activity against Mycobacterium tuberculosis […] assessed as growth inhibition after 4 days by microplate Alamar blue assay; type: functional; conditions: 96 h
How it was run: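 Replicating M. tuberculosis […] cultures in microplate alamar blue (resazurin) format. MIC was read out and reported in μg/mL, with μM in parentheses. Rifampin and isonicotinylhydrazine served as positive controls.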

MCF7 = experiment: Cytotoxicity against human MCF7 cells at 5 uM after 72 hrs by Alamar blue assay; type: functional, cell-based; how it was run: as §1
SF-268 = experiment: Cytotoxicity against human SF268 cells at 5 uM after 72 hrs by Alamar blue assay; type: functional, cell-based; how it was run: as §1

What does the source list for `CC1=C[C@@]2(C)C(=C(C)[C@H]3[C@H]4C[C@@H](C)C[C@@H](C)[C@@H]4[C@@H]4Oc5ccc(cc5)C[C@@H]5C(=O)NC(=O)[C@H]5C(=O)[C@H]2[C@H]43)[C@H]1C`?
MIC [1]: 41.1 µg/mL (≈ 77.9 µM); Activity (NCI-H460): inactive; IC50 (Vero): 33.6 µM; Activity (MDA-MB-231): inactive; Activity (PC-3M): inactive; MIC [2]: 20.1 µg/mL (≈ 38.1 µM); Activity (MCF7): inactive; Activity (SF-268): inactive

With `CO[C@H]1/C=C/O[C@@]2(C)Oc3c(C)c(O)c4c(O)c(c(/C=N/N5CCN(C)CC5)c(O)c4c3C2=O)NC(=O)/C(C)=C\C=C\[C@H](C)[C@H](O)[C@@H](C)[C@@H](O)[C@@H](C)[C@H](OC(C)=O)[C@@H]1C` [RIFAMPIN] as the molecule, how does the MIC [1] read?
The MIC was 0.1 µg/mL (≈ 0.122 µM).

What about the IC50 (Vero) of the same molecule?
The IC50 was 132 µM.

What about the MIC [2] of the same molecule?
Its MIC is 0.07 µg/mL (≈ 0.0851 µM).

Which MIC [1] does the source give for `CC1=C[C@@]2(C)C(=C(C)[C@H]3[C@H]4C[C@@H](C)C[C@@H](C)[C@@H]4[C@@H]4Oc5ccc(cc5)CC5(O)NC(=O)C6(O[C@H]56)C(=O)[C@H]2[C@H]43)[C@H]1C` (some centres not stated) here?
The MIC was 13.4 µg/mL (≈ 24.6 µM).

And the Activity (NCI-H460)?
Its Activity is “inactive”.

And the IC50 (Vero)?
Its IC50 is 35.7 µM.

And the Activity (MDA-MB-231)?
The Activity was “inactive”.

What about the Activity (PC-3M) of the same molecule?
Its Activity is “inactive”.

And the MIC [2]?
Its MIC is 5.2 µg/mL (≈ 9.56 µM).

What about the Activity (MCF7) of the same molecule?
Its Activity is “inactive”.

What about the Activity (SF-268) of the same molecule?
The Activity was “inactive”.

For `CC1=C[C@@]2(C)C(=C(C)[C@H]3[C@H]4C[C@@H](C)C[C@@H](C)[C@@H]4[C@@H]4Oc5ccc(cc5)C[C@@H]5C(=O)N(C)C(=O)[C@H]5C(=O)[C@H]2[C@H]43)[C@H]1C`, which MIC [1] is on record?
Its MIC is over 100 µg/mL.

And the Activity (NCI-H460)?
Its Activity is “inactive”.

What about the IC50 (Vero) of the same molecule?
The IC50 was 145 µM.

And the Activity (MDA-MB-231)?
Its Activity is “inactive”.

And the Activity (PC-3M)?
The Activity was “inactive”.

And the MIC [2]?
Its MIC is over 100 µg/mL.

And the Activity (MCF7)?
Its Activity is “inactive”.

And the Activity (SF-268)?
Its Activity is “inactive”.

What does the source list for `CC1=C[C@@]2(C)C(=C(C)[C@H]3[C@H]4C[C@@H](C)C[C@@H](C)[C@@H]4[C@@H]4Oc5ccc(cc5)C[C@H]5C(=O)NC(=O)[C@@H]5C(=O)[C@H]2[C@H]43)[C@H]1C`?
MIC [1]: 15.4 µg/mL (≈ 29.2 µM); Activity (NCI-H460): inactive; IC50 (Vero): 32.4 µM; Activity (MDA-MB-231): inactive; Activity (PC-3M): inactive; MIC [2]: 5.9 µg/mL (≈ 11.2 µM); Activity (MCF7): inactive; Activity (SF-268): inactive

For `NNC(=O)c1ccncc1` [ISONIAZID], which MIC [1] is on record?
The MIC was over 17.5 µg/mL.

And the MIC [2]?
The MIC was 0.03 µg/mL (≈ 0.219 µM).

From ChEMBL document CHEMBL2429813, “Phomapyrrolidones A-C, antitubercular alkaloids from the endophytic fungus Phoma sp. NRRL 46751” (J Nat Prod, 2013)
